Measured values of several laboratories.
Protocols differ between the studies behind these lines. pEC50, pIC50: −log10 of the molar value.
Cell line: MCF7
Read-out: cell growth or viability

| SMILES | assay | conditions | quantity | result |
| --- | --- | --- | --- | --- |
| C=CC(=O)NC1CCN(c2ncc3ncnc(Nc4ccc(Oc5ccc6c(c5)ncn6C)c(C)c4)c3n2)CC1 |  |  | pEC50 | 5.28 |
| C[C@@H]1CC[C@@H]([C@](O)(CNCc2ccccc2)COCc2ccc(F)cc2)[C@H](OCc2ccc(F)cc2)C1 | MTT | 30 µM, 72 h | inhibition | 100% |
| CC(=O)c1nn(-c2ccc(C)cc2)/c(=N/N=C(\C)c2ccc(NC(=O)c3ccccc3)cc2)s1 | MTT | 2.5 µM | viability | 6.47% |
| CC(=NNC(=O)c1ccccc1Cl)c1ccc(Nc2nnc(-c3ccc(Cl)cc3)c3ccccc23)cc1 | MTT | 5 µM, 24 h | viability | 8.28% |
| C[C@@H]1CC[C@@H]([C@](C)(O)CNCc2ccccc2)[C@H](OCc2ccccc2)C1 | MTT | 10 µM, 72 h | inhibition | 97.6% |
| COc1ccc(-c2cc(-c3ccc(Br)cc3)c3c(=O)n(C)c(=O)n(C)c3n2)cc1 | MTT | 48 h | pIC50 | 4.53 |
| C[C@@H]1CC[C@@H]([C@](O)(CNCc2ccc(F)cc2)COCc2ccc(F)cc2)[C@H](OCc2ccc(F)cc2)C1 | MTT | 10 µM, 72 h | inhibition | 93.7% |
| CC(=NNC(=O)c1ccncc1)c1ccc(Nc2nnc(-c3ccc(Cl)cc3)c3ccccc23)cc1 | MTT | 2.5 µM, 24 h | viability | 5.58% |
| CC(=O)c1nn(-c2ccccc2Cl)/c(=N/N=C(\C)c2ccc(NC(=O)c3ccccc3)cc2)s1 | MTT | 10 µM | viability | 5.78% |
| C[C@H](Nc1ccc2c(c1)OCCn1cc(N3C(=O)OC[C@H]3C(F)F)nc1-2)C(N)=O |  | 5 days | pEC50 | 7.71 |
| CCOC(=O)c1nn(-c2cccc(Cl)c2)/c(=N/N=C(\C)c2ccc(NC(=O)c3ccc(Cl)cc3)cc2)s1 | MTT | 2.5 µM | viability | 3.54% |
| C[C@@H]1CC[C@@H]([C@](C)(O)Cn2cnc3ccccc32)[C@H](OCc2ccccc2)C1 | MTT | 10 µM, 72 h | inhibition | 51% |
| O=C(C=Cc1ccccc1)Nc1ccc(Oc2nnc(-c3ccc(Cl)cc3)c3ccccc23)cc1 | MTT | 10 µM | cell death | 91.9% |
| CC(=O)Nc1ccc(/C(C)=N/N=c2\sc(C(C)=O)nn2-c2ccc(C)cc2)cc1 | MTT | 1.25 µM | viability | 49.5% |
| CC(=NNC(=O)c1ccccc1Br)c1ccc(Nc2nnc(-c3ccc(Cl)cc3)c3ccccc23)cc1 | MTT | 0.625 µM | cell death | 24.1% |
| C[C@@H]1CC[C@@H]([C@](O)(CNCc2cccc3ccccc23)COCc2ccccc2)[C@H](OCc2ccccc2)C1 | MTT | 10 µM, 72 h | inhibition | 81.1% |
| O=C(Nc1ccc(Oc2nnc(-c3ccc(Cl)cc3)c3ccccc23)cc1)c1cccc([N+](=O)[O-])c1 | MTT | 0.312 µM | cell death | 83% |
| CCOC(=O)c1nn(-c2cccc(Cl)c2)/c(=N/N=C(\C)c2ccc(NC(=O)c3ccccc3)cc2)s1 | MTT | 2.5 µM | viability | 2.67% |
| CC(=NNC(=S)Nc1ccccc1)c1ccc(Nc2nnc(-c3ccc(Cl)cc3)c3ccccc23)cc1 | MTT | 10 µM, 24 h | viability | 3.45% |
| C=C(C)[C@@H]1CC[C@@H](C)C[C@H]1OCc1ccc(OC)cc1 | MTT | 30 µM, 72 h | inhibition | 37.7% |
| Cc1ccc(-c2cc(-c3c(Cl)cccc3Cl)c3c(=O)[nH]c(=O)[nH]c3n2)cc1 | MTT | 48 h | pIC50 | 4.41 |
